Experiments:
Collagenase 3 = Collagenase 3 (Homo sapiens, UniProt P45452); assay: Inhibition of human recombinant MMP13
Outline: (§1)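 Enzyme potency is expressed as IC50 in nM, reported as average ± SD.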

[1] = molecular target: T1, Disintegrin and metalloproteinase domain-containing protein 17 (Homo sapiens, UniProt P78536); assay: Inhibition of human TACE in human whole blood
[2] = molecular target: 72 kDa type IV collagenase (Homo sapiens, UniProt P08253); assay: Inhibition of human recombinant MMP2; outline: as §1
[3] = molecular target: T1, Disintegrin and metalloproteinase domain-containing protein 17; assay: Inhibition of human TACE expressed in CHO cells by FRET assay; type: cell-based
[4] = molecular target: Matrix metalloproteinase-14 (Homo sapiens, UniProt P50281); assay: Inhibition of human recombinant MMP14
Homo sapiens [5] = species: Homo sapiens; assay: Selectivity for TACE over MMP13
Homo sapiens [6] = species: Homo sapiens; assay: Selectivity for TACE over MMP2
Mus musculus = assay: Inhibition of LPS-induced TNFalpha production in BALB/CJ mouse at 25 mg/kg, po after 90 mins; type: functional; conditions: 1.5 h

T1 sequence (P78536 whole entry, the tested form may be a part): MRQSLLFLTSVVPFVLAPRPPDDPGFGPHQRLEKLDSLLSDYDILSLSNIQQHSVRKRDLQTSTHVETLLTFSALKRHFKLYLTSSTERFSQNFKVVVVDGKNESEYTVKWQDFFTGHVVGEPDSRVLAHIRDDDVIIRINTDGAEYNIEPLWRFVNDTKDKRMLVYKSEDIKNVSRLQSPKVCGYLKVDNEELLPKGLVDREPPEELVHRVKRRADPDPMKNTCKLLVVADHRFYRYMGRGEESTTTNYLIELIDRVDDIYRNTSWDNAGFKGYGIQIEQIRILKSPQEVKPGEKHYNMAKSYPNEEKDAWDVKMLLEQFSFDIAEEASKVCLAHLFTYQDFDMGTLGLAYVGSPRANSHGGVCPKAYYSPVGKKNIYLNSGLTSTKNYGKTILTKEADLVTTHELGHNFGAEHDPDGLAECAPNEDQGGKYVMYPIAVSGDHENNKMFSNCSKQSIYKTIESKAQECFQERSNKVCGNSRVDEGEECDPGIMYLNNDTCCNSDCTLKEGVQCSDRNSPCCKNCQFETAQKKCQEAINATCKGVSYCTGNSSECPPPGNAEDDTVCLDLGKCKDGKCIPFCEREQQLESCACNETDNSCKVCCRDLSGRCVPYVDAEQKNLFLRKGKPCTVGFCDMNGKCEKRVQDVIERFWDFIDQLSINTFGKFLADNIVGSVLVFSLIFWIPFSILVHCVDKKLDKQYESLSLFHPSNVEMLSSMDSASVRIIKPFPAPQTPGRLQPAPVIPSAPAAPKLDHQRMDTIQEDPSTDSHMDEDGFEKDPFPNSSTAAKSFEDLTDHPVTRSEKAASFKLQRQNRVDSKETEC
Sequence of 72 kDa type IV collagenase (P08253 whole entry, the tested form may be a part): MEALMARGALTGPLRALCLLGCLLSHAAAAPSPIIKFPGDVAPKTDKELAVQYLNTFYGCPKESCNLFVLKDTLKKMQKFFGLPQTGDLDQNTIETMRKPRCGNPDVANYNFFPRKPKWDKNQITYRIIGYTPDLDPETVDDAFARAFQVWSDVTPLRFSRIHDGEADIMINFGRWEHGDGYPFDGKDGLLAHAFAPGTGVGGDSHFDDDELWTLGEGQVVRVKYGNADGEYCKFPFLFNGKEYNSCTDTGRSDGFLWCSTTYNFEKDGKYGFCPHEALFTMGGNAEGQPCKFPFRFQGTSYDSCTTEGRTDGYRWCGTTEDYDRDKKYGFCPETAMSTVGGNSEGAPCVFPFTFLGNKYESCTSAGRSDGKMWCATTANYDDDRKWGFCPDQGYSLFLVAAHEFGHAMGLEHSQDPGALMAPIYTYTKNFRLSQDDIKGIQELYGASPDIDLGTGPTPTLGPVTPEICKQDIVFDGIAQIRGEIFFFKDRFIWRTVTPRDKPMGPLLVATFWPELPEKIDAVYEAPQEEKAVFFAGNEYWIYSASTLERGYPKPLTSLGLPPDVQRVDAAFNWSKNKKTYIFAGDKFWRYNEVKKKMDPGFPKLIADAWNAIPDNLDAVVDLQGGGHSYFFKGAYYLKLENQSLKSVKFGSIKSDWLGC

IC50 (Collagenase 3) [nM]	IC50 [1] [nM]	IC50 [2] [nM]	IC50 [3] [nM]	IC50 [4] [nM]	Selectivity ratio (Homo sapiens [5])	Selectivity ratio (Homo sapiens [6])	SMILES	inhibition in vivo at 25 mg/kg (Mus musculus) [%]
2080	5000	97	2	–	–	–	CC#CCNc1ccc(S(=O)(=O)CC2(C(=O)NO)CCN(S(=O)(=O)C(C)C)CC2)cc1	–
6880	7200	1530	6.4	4320	–	–	CC#CCNc1ccc(S(=O)(=O)CC2(C(=O)NO)CCN(Cc3ccncc3)CC2)cc1	–
–	16000	120	1.6	2370	> 400	–	CC#CCNc1ccc(S(=O)(=O)CC2(C(=O)NO)CCN(C(=O)OC(C)(C)C)CC2)cc1	–
1600	> 50000	–	3.3	–	–	–	CC#CCN(C)c1ccc(S(=O)(=O)CC2(C(=O)NO)CCN(C(=O)OC(C)(C)C)CC2)cc1	–
1040	25000	334	10	–	–	–	CC(C)(C)OC(=O)N1CCC(CS(=O)(=O)c2ccc(NCC#CCO)cc2)(C(=O)NO)CC1	–
–	300	–	–	–	–	–	CC#CCOc1ccc(S(=O)(=O)N2CCSC(C)(C)[C@@H]2C(=O)NO)cc1	–
157	1500	280	3	3640	52	93	CC#CCOc1ccc(S(=O)(=O)CC2(C(=O)NO)CCN(S(=O)(=O)C(C)C)CC2)cc1	–
2910	31000	4180	4	–	720	1000	CC#CC(C)Oc1ccc(S(=O)(=O)CC2(C(=O)NO)CCN(S(=O)(=O)C(C)C)CC2)cc1 (stereo not given)	–
584	4800	46	2.5	1000	499	–	CC#CCNc1ccc(S(=O)(=O)CC2(C(=O)NO)CCN(C(=O)c3ccccc3C)CC2)cc1	–
772	6400	216	< 1	3620	> 750	–	CC#CCNc1ccc(S(=O)(=O)CC2(C(=O)NO)CCN(C(=O)N(CC)CC)CC2)cc1	–
135	14000	–	2	–	–	–	CC#CCOc1ccc(S(=O)(=O)CC2(C(=O)NO)CCN(C(=O)OC(C)(C)C)CC2)cc1	–
–	–	–	64.5	–	–	–	CC#CCNc1ccc(S(=O)(=O)CC2(C(=O)NO)CCNCC2)cc1	–
2480	4900	1310	3.5	7050	–	–	CC#CCNc1ccc(S(=O)(=O)CC2(C(=O)NO)CCN(C(=O)C(C)CC)CC2)cc1 (stereo not given)	–
3200	3600	513	2.3	4890	–	–	CC#CCNc1ccc(S(=O)(=O)CC2(C(=O)NO)CCN(C(=O)C(C)C)CC2)cc1	72
12000	> 50000	> 1670	27	–	–	–	CC#CC(C)(C)Oc1ccc(S(=O)(=O)CC2(C(=O)NO)CCN(S(=O)(=O)C(C)C)CC2)cc1	–

SMILES	IC50 (Collagenase 3) [nM]	IC50 [1] [nM]	IC50 [2] [nM]	IC50 [3] [nM]	IC50 [4] [nM]	Selectivity ratio (Homo sapiens [5])	Selectivity ratio (Homo sapiens [6])	inhibition in vivo at 25 mg/kg (Mus musculus) [%]
CC#CCNc1ccc(S(=O)(=O)N2CCSC(C)(C)[C@@H]2C(=O)NO)cc1	30	3500	56	2.3	–	–	–	–
